Broadly, the Ki is the dissociation constant of the complex between target and ligand, obtained from inhibition or displacement. Low values mean higher affinity, high ones lower affinity.

The experiment addresses T1, Calpain-2 catalytic subunit (Homo sapiens, UniProt P17655).
T1 sequence (P17655 whole entry): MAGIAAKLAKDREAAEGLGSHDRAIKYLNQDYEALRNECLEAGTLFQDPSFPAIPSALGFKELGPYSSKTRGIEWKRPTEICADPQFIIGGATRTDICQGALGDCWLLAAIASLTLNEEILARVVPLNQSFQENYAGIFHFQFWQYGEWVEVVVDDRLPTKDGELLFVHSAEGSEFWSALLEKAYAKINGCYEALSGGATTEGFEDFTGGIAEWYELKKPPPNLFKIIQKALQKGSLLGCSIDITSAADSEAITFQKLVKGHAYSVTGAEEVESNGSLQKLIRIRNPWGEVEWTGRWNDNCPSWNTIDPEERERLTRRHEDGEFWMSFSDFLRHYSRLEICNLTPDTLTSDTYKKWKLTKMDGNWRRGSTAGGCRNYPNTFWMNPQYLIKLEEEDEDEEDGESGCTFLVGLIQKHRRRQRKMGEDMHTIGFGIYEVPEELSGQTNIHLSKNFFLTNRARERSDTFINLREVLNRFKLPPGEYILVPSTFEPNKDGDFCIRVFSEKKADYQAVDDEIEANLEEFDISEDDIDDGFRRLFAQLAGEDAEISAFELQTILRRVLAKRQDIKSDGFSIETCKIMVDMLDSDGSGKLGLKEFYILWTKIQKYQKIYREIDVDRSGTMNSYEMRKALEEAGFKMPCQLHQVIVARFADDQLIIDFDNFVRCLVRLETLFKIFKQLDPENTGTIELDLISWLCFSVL
Briefly: Compound was evaluated for the inhibition of Cysteine protease Calpain 2. Summed up:
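Calpain assay in 25 mM Tris, pH 8.0, with 10 mM CaCl₂ and 5% DMSO. Suc-Leu-AMC hydrolysis was read as initial velocity (t = 30-60 s) after a 30 s delay, at room temperature. Five or more inhibitor concentrations (not above 2 × K_obs) were used at two fixed substrate levels. Ki came from Dixon plots (1/v vs I) averaged over triplicates.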

`CC(C)CC(NC(=O)C(c1ccccc1)c1ccccc1)C(=O)NC(Cc1ccccc1)C(=O)C(=O)NCC(O)c1ccccc1` (stereo not drawn) [2-Diphenylacetylamino-4-methyl-pentanoic acid [1-benzyl-2-(2-hydroxy-2-phenyl-ethylcarbamoyl)-2-oxo-ethyl]-amide] displayed a Ki of 730 nM.
The value for `CC(C)CC(NC(=O)C(c1ccccc1)c1ccccc1)C(=O)NC(Cc1ccccc1)C(=O)C(=O)NCCCN1CCOCC1` (stereo not drawn) [2-Diphenylacetylamino-4-methyl-pentanoic acid [1-benzyl-2-(3-morpholin-4-yl-propylcarbamoyl)-2-oxo-ethyl]-amide] was 74 nM; that for `CC(C)CC(NC(=O)C(c1ccccc1)c1ccccc1)C(=O)NC(Cc1ccccc1)C(=O)C(=O)NCc1ccccn1` (stereo not drawn) [2-Diphenylacetylamino-4-methyl-pentanoic acid {1-benzyl-2-oxo-2-[(pyridin-2-ylmethyl)-carbamoyl]-ethyl}-amide] was 360 nM; that for `CCC(NC(=O)C(CC(C)C)NC(=O)C(c1ccccc1)c1ccccc1)C(=O)C(=O)NCCCN1CCOCC1` (stereo not drawn) [3-(2-Diphenylacetylamino-4-methyl-pentanoylamino)-2-oxo-pentanoic acid (3-morpholin-4-yl-propyl)-amide] was 110 nM.
With `CCC(NC(=O)C(CC(C)C)NC(=O)C(c1ccccc1)c1ccccc1)C(=O)C(=O)NCc1ccccn1` (stereo not drawn) [3-(2-Diphenylacetylamino-4-methyl-pentanoylamino)-2-oxo-pentanoic acid (pyridin-2-ylmethyl)-amide], the Ki is 90 nM.
The value for `CCNC(=O)C(=O)C(CC)NC(=O)C(CC(C)C)NC(=O)C(c1ccccc1)c1ccccc1` (stereo not drawn) [3-(2-Diphenylacetylamino-4-methyl-pentanoylamino)-2-oxo-pentanoic acid ethylamide] was 1200 nM; that for `CCNC(=O)C(=O)C(CC)NC(=O)C(CC(C)C)NC(=O)Cc1cccc2ccccc12` (stereo not drawn) [3-[4-Methyl-2-(2-naphthalen-1-yl-acetylamino)-pentanoylamino]-2-oxo-pentanoic acid ethylamide] was 250 nM.
`CCNC(=O)C(=O)C(CC)NC(=O)C(CC(C)C)NC(=O)CCc1ccccc1` (stereo not drawn) [3-[4-Methyl-2-(3-phenyl-propionylamino)-pentanoylamino]-2-oxo-pentanoic acid ethylamide] displayed a Ki of 130 nM.
In the case of `CC(C)CC(NC(=O)OCc1ccccc1)C(=O)NC(Cc1ccccc1)C(=O)C(=O)NCC(O)c1ccc(OCc2ccccc2)c(OCc2ccccc2)c1` (stereo not drawn) [(1-{1-Benzyl-2-[2-(3,4-bis-benzyloxy-phenyl)-2-hydroxy-ethylcarbamoyl]-2-oxo-ethylcarbamoyl}-3-methyl-butyl)-carbamic acid benzyl ester], the affinity, expressed as Ki, was 670 nM.
Next, `CC(C)CC(NC(=O)OCc1ccccc1)C(=O)NC(Cc1ccccc1)C(=O)C(=O)NCC(O)c1ccc(OCc2ccccc2)cc1` (stereo not drawn) [(1-{1-Benzyl-2-[2-(4-benzyloxy-phenyl)-2-hydroxy-ethylcarbamoyl]-2-oxo-ethylcarbamoyl}-3-methyl-butyl)-carbamic acid benzyl ester]: 240 nM; `CC(C)CC(NC(=O)OCc1ccccc1)C(=O)NC(Cc1ccccc1)C(=O)C(=O)NCC(O)c1cccc(Oc2ccccc2)c1` (stereo not drawn) [(1-{1-Benzyl-2-[2-hydroxy-2-(3-phenoxy-phenyl)-ethylcarbamoyl]-2-oxo-ethylcarbamoyl}-3-methyl-butyl)-carbamic acid benzyl ester]: 340 nM.
The molecule `CC(C)CC(NC(=O)OCc1ccccc1)C(=O)NC(Cc1ccccc1)C(=O)C(=O)NCC(O)c1cccc(C(F)(F)F)c1` (stereo not drawn) [(1-{1-Benzyl-2-[2-hydroxy-2-(3-trifluoromethyl-phenyl)-ethylcarbamoyl]-2-oxo-ethylcarbamoyl}-3-methyl-butyl)-carbamic acid benzyl ester] came in with a Ki of 290 nM.
Next, `CC(C)CC(NC(=O)OCc1ccccc1)C(=O)NC(Cc1ccccc1)C(=O)C(=O)NCC(O)c1ccc(Oc2ccccc2)cc1` (stereo not drawn) [(1-{1-Benzyl-2-[2-hydroxy-2-(4-phenoxy-phenyl)-ethylcarbamoyl]-2-oxo-ethylcarbamoyl}-3-methyl-butyl)-carbamic acid benzyl ester]: 170 nM.
Next, `CC(C)CC(NC(=O)OCc1ccccc1)C(=O)NC(Cc1ccccc1)C(=O)C(=O)NCc1ccccn1` (stereo not drawn) [(1-{1-Benzyl-2-oxo-2-[(pyridin-2-ylmethyl)-carbamoyl]-ethylcarbamoyl}-3-methyl-butyl)-carbamic acid benzyl ester]: 270 nM; `CC(C)CC(NC(=O)OCc1ccccc1)C(=O)NC(Cc1ccccc1)C(=O)C(=O)NCc1ccc2ccccc2n1` (stereo not drawn) [(1-{1-Benzyl-2-oxo-2-[(quinolin-2-ylmethyl)-carbamoyl]-ethylcarbamoyl}-3-methyl-butyl)-carbamic acid benzyl ester]: 23 nM; `CCC(NC(=O)C(CC(C)C)NC(=O)OCc1ccccc1)C(=O)C(=O)NCCc1c[nH]c2ccccc12` (stereo not drawn) [(1-{1-[2-(1H-Indol-3-yl)-ethylaminooxalyl]-propylcarbamoyl}-3-methyl-butyl)-carbamic acid benzyl ester]: 50 nM.
Next, `CCC(NC(=O)C(CC(C)C)NC(=O)OCc1ccccc1)C(=O)C(=O)NCC(O)c1ccc(OCc2ccccc2)c(OCc2ccccc2)c1` (stereo not drawn) [(1-{1-[2-(3,4-Bis-benzyloxy-phenyl)-2-hydroxy-ethylaminooxalyl]-propylcarbamoyl}-3-methyl-butyl)-carbamic acid benzyl ester]: 100 nM; `CCC(NC(=O)C(CC(C)C)NC(=O)OCc1ccccc1)C(=O)C(=O)NCCc1cccc(OC)c1` (stereo not drawn) [(1-{1-[2-(3-Methoxy-phenyl)-ethylaminooxalyl]-propylcarbamoyl}-3-methyl-butyl)-carbamic acid benzyl ester]: 86 nM; `CCC(NC(=O)C(CC(C)C)NC(=O)OCc1ccccc1)C(=O)C(=O)NCC(O)c1ccc(OCc2ccccc2)cc1` (stereo not drawn) [(1-{1-[2-(4-Benzyloxy-phenyl)-2-hydroxy-ethylaminooxalyl]-propylcarbamoyl}-3-methyl-butyl)-carbamic acid benzyl ester]: 120 nM.
With `CCC(NC(=O)C(CC(C)C)NC(=O)OCc1ccccc1)C(=O)C(=O)NCC(O)c1ccc(N(C)C)cc1` (stereo not drawn) [(1-{1-[2-(4-Dimethylamino-phenyl)-2-hydroxy-ethylaminooxalyl]-propylcarbamoyl}-3-methyl-butyl)-carbamic acid benzyl ester], the affinity corresponds to a Ki of 410 nM.
Next, `CCC(NC(=O)C(CC(C)C)NC(=O)OCc1ccccc1)C(=O)C(=O)NCCc1ccc(O)cc1` (stereo not drawn) [(1-{1-[2-(4-Hydroxy-phenyl)-ethylaminooxalyl]-propylcarbamoyl}-3-methyl-butyl)-carbamic acid benzyl ester]: 60 nM; `CCC(NC(=O)C(CC(C)C)NC(=O)OCc1ccccc1)C(=O)C(=O)NCCc1ccc(OC)cc1` (stereo not drawn) [(1-{1-[2-(4-Methoxy-phenyl)-ethylaminooxalyl]-propylcarbamoyl}-3-methyl-butyl)-carbamic acid benzyl ester]: 46 nM; `CCC(NC(=O)C(CC(C)C)NC(=O)OCc1ccccc1)C(=O)C(=O)NCC(O)c1cccc(Oc2ccccc2)c1` (stereo not drawn) [(1-{1-[2-Hydroxy-2-(3-phenoxy-phenyl)-ethylaminooxalyl]-propylcarbamoyl}-3-methyl-butyl)-carbamic acid benzyl ester]: 590 nM.

These data come from BindingDB's records for doi:10.1021/jm950541c (Georgia Institute of Technology, 1996).
